TDP2 absorb = TDP2 (human) inhibition, absorbance primary screen; recombinant TDP2, T5PNP hydrolysis, p-nitrophenol absorbance 415 nm; AID 720702; hit rate 0.34% among 370,000; O95551; inhibition, % at 12.8 µM;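 active = inhibition above the mean of all tested compounds plus 3 SD, set per campaign, cut at about 25% in these data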
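Incubation: 2 h at 37 °C; Test system: recombinant human TDP2; Quantity: enzyme 120 nM; Read-out basis: percent inhibition; Medium: 50 mM Tris-HCl pH 7.5 with Mg2+, KCl, DTT, BSA; Repeats: single replicate; Compound: 12.8 µM single point, 1% DMSO; Signal: epi absorbance; Reagent: 5 mM T5PNP chromogenic substrate; Benchmarks: no-enzyme high, DMSO-plus-enzyme low.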
SIAE primary = human SIAE inhibition, primary screen; inhibition, % at 9.66 µM; SIAE FP-Rh probe binding, fluorescence polarization; hit rate 0.69% among 370,000;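 active = inhibition above a cutoff: mean of compounds within the control limits plus 3 SD of those, cut at about 17% in these data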
HTRA1 inh = HTRA1 (human) protease inhibition; Q92743; recombinant HTRA1, FP-rhodamine activity-based probe, fluorescence polarization; inhibition, % at 5.96 µM; hit rate 0.5% among 340,000; AID 504803; in the data active = inhibition above about 36%
Target sequence (Q92743 whole entry, looked up): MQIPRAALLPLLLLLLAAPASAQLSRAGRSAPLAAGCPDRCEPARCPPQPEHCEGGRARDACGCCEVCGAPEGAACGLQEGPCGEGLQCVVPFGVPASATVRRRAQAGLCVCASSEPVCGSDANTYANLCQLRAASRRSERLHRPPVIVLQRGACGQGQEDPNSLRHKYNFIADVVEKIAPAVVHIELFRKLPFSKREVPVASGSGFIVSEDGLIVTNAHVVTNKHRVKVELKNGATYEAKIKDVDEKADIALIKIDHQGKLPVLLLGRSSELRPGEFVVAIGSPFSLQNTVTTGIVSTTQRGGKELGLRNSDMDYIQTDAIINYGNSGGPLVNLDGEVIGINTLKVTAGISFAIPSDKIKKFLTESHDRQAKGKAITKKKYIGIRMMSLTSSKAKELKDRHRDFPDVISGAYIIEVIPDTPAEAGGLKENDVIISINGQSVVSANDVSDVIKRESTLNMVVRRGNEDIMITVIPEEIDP
PAD4 FP inh = inhibitors of human PAD4. recombinant PAD4, RCA probe fluorescence polarization. AID 485272. hit rate 0.41% among 330,000. inhibition, % at 6.36 µM. Q9UM07;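 active = percent inhibition above a cutoff equal to the mean of all tested compounds plus 3 SD, cut at about 15% in these data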
ABHD4 inh = ABHD4 (mouse) inhibition, primary FP screen; purified mABHD4, FP-Rh probe fluorescence polarization; inhibition, % at 8.92 µM; hit rate 0.54% among 370,000; AID 720543;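 active = inhibition exceeding the mean over every tested compound plus 3 SD, cut at about 30% in these data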
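Test system: mABHD4 protein; Read-out basis: % inhibition; Incubation: 45 min + 60 min at 25 °C; Repeats: single replicate; Technique: fluorescence polarization with parallel and perpendicular emission, 525/598 nm; Compound: 8.92 µM, single dose; Benchmarks: full inhibition S159A mutant plus DMSO, zero as sample-well median.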
TCR-CD3 inh = inhibitors of human TCR-CD3 interaction | hit rate 0.37% among 360,000 | inhibition, % at 9.4 µM | TAMRA-labeled TCR probe fluorescence, biochemical | AID 651800;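 note: recombinant mutant TCR 2C K166C tagged with TAMRA read by polarization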
BSA probe FL = BSA probe counter-screen for TCR-CD3 inhibitors; inhibition, % at 9.4 µM; TAMRA-labeled BSA probe fluorescence counterscreen; hit rate 10% among 1,200; shares compounds with TCR-CD3 inh; in the data active = inhibition above about 23%
TCR-CD3 inh conf = TCR-CD3 interaction inhibition, confirmation. AID 652036. shares compounds with TCR-CD3 inh. hit rate 48% among 1,200. TAMRA-labeled TCR probe fluorescence binding assay. inhibition, % at 9.4 µM
ABHD4 confirm = confirmation of mouse ABHD4 inhibitors | shares compounds with ABHD4 inh | purified mABHD4, FP-Rh probe fluorescence polarization | inhibition, % at 8.92 µM | hit rate 55% among 1,800 | AID 720658;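 active = mean inhibition across replicates above the hit cutoff set in the primary screen, cut at about 30% in these data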
TDP2 confirm = human TDP2 inhibition, confirmation | shares compounds with TDP2 absorb | recombinant human TDP2, absorbance read-out | inhibition, % at 12.8 µM | hit rate 22% among 1,100; in the data active = inhibition above about 25%
SIAE confirm = human SIAE inhibition, confirmation; inhibition, % at 9.66 µM; SIAE FP-Rh activity-based probe, fluorescence polarization; hit rate 13% among 2,300; shares compounds with SIAE primary;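 active = mean inhibition of the replicates above the hit cutoff set in the primary screen, cut at about 17% in these data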;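 note: inhibitors lower polarization as more probe stays unbound to SIAE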
Each line names hits and unclear results; the compound was inactive in the other large screens (follow-up assays come after a bar, where shown); ! = repeats disagree. A selection: hits, their analogues and other compounds. The true share with any hit is near 2%. Cut-off read from the data, not from the text of the source, unless noted: active = inhibition above about 19%; inactive = the rest.

c1cc(N2CCCCC2)nc(N2CCCCC2)n1	none (no result: PAD4 FP inh)
CN(c1ccccc1)S(=O)(=O)c1ccc(NC(=O)CC(=O)c2ccccc2)cc1	ABHD4 inh 32.4, TCR-CD3 inh 56.2 (no result: PAD4 FP inh) | BSA probe FL inactive | TCR-CD3 inh conf inactive | ABHD4 confirm inactive
CN(C)c1ccc(C2CC(c3cccc(NS(C)(=O)=O)c3)=NN2C(=O)c2ccccc2)cc1 (centres undefined)	none
COc1cccc(OCC(=O)NNC(=O)c2ccc3ccccc3c2O)c1	SIAE primary 19, TCR-CD3 inh 44 (no result: PAD4 FP inh) | BSA probe FL inactive | TCR-CD3 inh conf 39 | SIAE confirm inactive
CC(=O)c1c(C)[nH]c(C(=O)OCC(=O)NCc2ccc(Cl)cc2)c1C	SIAE primary 24, TCR-CD3 inh 23 | BSA probe FL inactive | TCR-CD3 inh conf inactive | SIAE confirm inactive
Cc1cc2ccccc2n1CCNC(=O)c1ccc(S(=O)(=O)N2CCCCC2)cc1	SIAE primary 37, ABHD4 inh 58, TCR-CD3 inh 63 | BSA probe FL inactive | TCR-CD3 inh conf inactive | ABHD4 confirm 193 | SIAE confirm inactive
NC(=O)c1sc2nc3c(c(-c4ccco4)c2c1N)CCC3	TDP2 absorb 26.2, ABHD4 inh 30.1, TCR-CD3 inh 19.4 | BSA probe FL inactive | TCR-CD3 inh conf inactive | ABHD4 confirm inactive | TDP2 confirm inactive
COc1ccc(Oc2cnn(-c3ccccc3)c(=O)c2Br)cc1	none
O=C(CN1C(=O)c2cccc3cccc1c23)Nc1ccc(S(=O)(=O)N2CCOCC2)cc1	none
CCC(=O)C1CCCN(C(=O)c2ccc(OC3CCN(C(=O)c4cccnc4)CC3)cc2)C1 (centres undefined)	none
C[c-]1[c-](C)[c-](C)[c-](C)[c-]1C.[Fe].c1cc2nccc(N3CCCC3)[c-]2c1 (centres undefined)	TDP2 absorb 33.8, ABHD4 inh 32.6!, TCR-CD3 inh 48.8 | BSA probe FL inactive | TCR-CD3 inh conf 19.2! | ABHD4 confirm 30.5 | TDP2 confirm 26.2!
Nc1ncnc2oc(-c3ccco3)c(-c3ccco3)c12	TDP2 absorb 26.7, SIAE primary 35.5, ABHD4 inh 34.1, TCR-CD3 inh 57.7 | BSA probe FL inactive | TCR-CD3 inh conf 26.9 | ABHD4 confirm inactive | TDP2 confirm inactive
O=C1C2C3C=CC(C4CC34)C2C(=O)N1/N=C/c1ccc(-c2ccc(F)cc2[N+](=O)[O-])o1 (centres undefined)	none
O=C(O)CCC(=O)N1CCN(c2ncccn2)CC1	none
COc1c(OC(C)=O)ccc(/C=C/c2ccc3cccc(OC)c3n2)c1[N+](=O)[O-]	none
Cc1ccc(NC(=S)N(C)C(c2ccccc2)c2ccccc2)cc1C	none
O=C(NNC(=O)c1ccc2ccccc2c1O)Nc1ccc(F)cc1	SIAE primary 26, TCR-CD3 inh 32 | BSA probe FL inactive | TCR-CD3 inh conf 29 | SIAE confirm inactive
C/C(=N\NC(=S)NCCc1ccccc1)c1ccc(O)cc1O	SIAE primary 17, TCR-CD3 inh 28 | BSA probe FL inactive | TCR-CD3 inh conf inactive | SIAE confirm 20
Cn1c(=O)c2c(-c3ccccc3)n(-c3ccc(N)cc3)cc2n(C)c1=O	TDP2 absorb 57.8, SIAE primary 22.1, ABHD4 inh 57.5, TCR-CD3 inh 29.0 (no result: HTRA1 inh, PAD4 FP inh) | BSA probe FL inactive | TCR-CD3 inh conf inactive | ABHD4 confirm inactive | TDP2 confirm 27.3 | SIAE confirm inactive
COc1ccccc1C(=O)NNC(=O)c1ccc2ccccc2c1O	SIAE primary 20, TCR-CD3 inh 32 (no result: PAD4 FP inh) | BSA probe FL inactive | TCR-CD3 inh conf 38 | SIAE confirm inactive
O=C(N/N=C\c1c(O)ccc2ccccc12)c1ccc(Cn2cccn2)o1	SIAE primary 23.8, TCR-CD3 inh 23.9 | BSA probe FL inactive | TCR-CD3 inh conf 24.8 | SIAE confirm inactive

High-throughput results: PubChem, The Scripps Research Institute Molecular Screening Center
